Source: ChEMBL document CHEMBL1128695, “Synthesis and antiviral activity of 8-aza analogs of chiral [2-(phosphonomethoxy) propyl]guanines” (J Med Chem, 1995)

Legend:
MT4 [1] = test: Cytotoxic concentration required to reduce viability of mock-infected MT-4 cells (4 days); assay type: functional; conditions: Homo sapiens, MT4, 96 h
In short: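 Mock-infected MT-4 cells, 1×10^4/well, incubated with serial compound dilutions (DMSO stock 100 mg/mL diluted in RPMI/10% FCS) for 4 days at 37 °C, run alongside the antiviral test.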

MT4 [2] = test: Protection of MT-4 cells against the cytopathic effect of HIV-2 (8 days); assay type: functional, cell-based; conditions: Homo sapiens, MT4, 192 h
In short: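 MT-4 cells (1×10^4/well, RPMI/10% FCS) with compound dilutions, infected with HIV-2 ROD at 100 CCID50 (MOI 0.01). Stock from persistently infected CEM supernatant.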

MT4 [3] = test: Protection of MT-4 cells against the cytopathic effect of HIV-1 (4 days); assay type: functional, cell-based; conditions: Homo sapiens, MT4, 96 h
In short: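 MT-4 cells (1×10^4/well, RPMI/10% FCS) with compound dilutions, infected with HIV-1 IIIB at 100 CCID50 (MOI 0.01). Stock from persistently infected H9/IIIB supernatant, titrated in C8166 by syncytia scoring.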

[4] = Selectivity Index measured as the ratio of CC50 to that of EC50(HIV-1) values.; assay type: functional
In short: (§1)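 HIV-1 IIIB (100 CCID50, MOI 0.01) was added to 1×10^4 MT-4 cells per well in RPMI/10% FCS with serial compound dilutions, made from a 100 mg/mL DMSO stock. After 4 days at 37 °C, viable cells were counted by MTT. […] SI = CC50/EC50.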

[5] = Selectivity Index measured as the ratio of CC50 to that of EC50(HIV-2) values.; assay type: functional
In short: (§2)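 HIV-2 ROD (100 CCID50, MOI 0.01) infected 1×10^4 MT-4 cells per well in RPMI/10% FCS containing compound dilutions, made from a 100 mg/mL DMSO stock. After 8 days at 37 °C, MTT read viability. […] The CC50 comes from parallel mock-infected MT-4 cultures by MTT over 4 days. The index is the CC50/EC50 ratio.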

[6] = Selectivity Index measured as the ratio of CC50 to that of EC50 (HIV-2) values.; assay type: functional; in short: as §2
[7] = Selectivity Index measured as the ratio of CC50 to that of EC50 (HIV-1) values.; assay type: functional; in short: as §1

| SMILES | CC50 (MT4 [1]) [µM] | EC50 (MT4 [2]) [µM] | EC50 (MT4 [3]) [µM] | Selectivity index [4] | Selectivity index [5] | Selectivity index [6] | Selectivity index [7] |
| --- | --- | --- | --- | --- | --- | --- | --- |
| C[C@H](Cn1nc2nc(N)nc(O)c2n1)OCP(=O)(O)O | > 400 | > 400 | > 400 |  |  |  |  |
| Cc1cn([C@H]2C[C@H](N=[N+]=[N-])[C@@H](CO)O2)c(=O)[nH]c1=O [ZIDOVUDINE] | > 20 |  |  |  |  |  |  |
| C[C@@H](Cn1nc2nc(N)nc(O)c2n1)OCP(=O)(O)O | > 400 | 73 | 53 | > 7.5 | > 5.5 |  |  |
| Nc1nc2c(ncn2CCOCP(=O)(O)O)c(=O)[nH]1 [GS-438] | 2.4 | 0.2 | 0.19 |  |  | 12 | 12.6 |
| C[C@@H](Cn1nnc2c(O)nc(N)nc21)OCP(=O)(O)O | > 400 | 12.5 | 12 |  |  | > 32 | > 33 |
| C[C@H](Cn1cnc2c(O)nc(N)nc21)OCP(=O)(O)O | > 48 | 30 | 19 |  |  | 1.6 | 2.5 |
| C[C@@H](Cn1cnc2c(O)nc(N)nc21)OCP(=O)(O)O | > 400 | 4.5 | 4.5 |  |  | > 89 | > 89 |
| C[C@H](Cn1nnc2c(O)nc(N)nc21)OCP(=O)(O)O | > 400 | 200 | 93 |  |  | 2 | > 4.3 |
